In ChEMBL document CHEMBL1148939, “Montacin and cis-montacin, two new cytotoxic monotetrahydrofuran annonaceous acetogenins from Annona montana” (2004):
Values after ≈ are worked out from the molar mass of the structure shown.

Tests used:
1A9 [1] = test: Cytotoxicity against human 1A9 cells after 6 days by SRB assay in presence of Ca2+; type: functional; settings: 1A9, 144 h, read-out: ED50 (the source's name)
Outline: (§1)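 1A9 ovarian cells or the β-tubulin-mutant PTX10 subline were grown in RPMI-1640 with 10% FBS and 25 mM HEPES. CaCl2 was included in the bioassay as the Ca2+ source. Cells were seeded at 1500-7500 per well with DMSO-diluted compound and cultured for 6 days before SRB staining. The read-out was ED50.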

1A9/ptx-10 [2] = test: Cytotoxicity against human 1A9/PTX10 cells after 3 days by SRB assay in presence of Ca2+; type: functional; settings: 1A9/ptx-10, 72 h, read-out: ED50 (the source's name)
Outline: (§2)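 This is the 3-day SRB growth assay in RPMI-1640 with 10% FBS and 25 mM HEPES, with CaCl2 added to the bioassay as the Ca2+ source. Trypsinized cells were seeded at 1500-7500 per well with DMSO-diluted compound, then fixed with cold TCA, stained with 0.4% SRB and read at 562 nm. ED50 is the concentration causing 50% growth reduction.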

1A9/ptx-10 [3] = test: Cytotoxicity against human 1A9/PTX10 cells after 6 days by SRB assay; type: functional; settings: 1A9/ptx-10, 144 h, read-out: ED50 (the source's name)
Outline: (§3)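 Parent 1A9 ovarian cells or the PTX10 subline (mutated β-tubulin) were grown in RPMI-1640 with 25 mM HEPES, 0.25% NaHCO3, 10% FBS and kanamycin. Freshly trypsinized cells were seeded at 1500-7500 per well with DMSO-diluted compound, cultured for 6 days, and evaluated by SRB staining. Activity was expressed as ED50.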

1A9 [4] = test: Cytotoxicity against human 1A9 cells after 3 days by SRB assay in presence of Ca2+; type: functional; settings: 1A9, 72 h, read-out: ED50 (the source's name); outline: as §2
HCT-8 [5] = test: Cytotoxicity against human HCT8 cells after 3 days by SRB assay in presence of Ca2+; type: functional; settings: HCT-8, 72 h, read-out: ED50 (the source's name); outline: as §2
A549 [6] = test: Cytotoxicity against human A549 cells after 3 days by SRB assay; type: functional; settings: A549, 72 h, read-out: ED50 (the source's name)
Outline: (§4)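 Cells were grown in RPMI-1640 with 25 mM HEPES, 0.25% NaHCO3, 10% FBS and kanamycin. Freshly trypsinized cells were seeded at 1500-7500 per well with compound from a DMSO-diluted stock and cultured for 3 days. Attached cells were fixed with cold 50% TCA, stained with 0.4% SRB, and the solubilized dye was read at 562 nm. ED50 is the concentration giving 50% growth reduction over 3 days.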

PC-3 [7] = test: Cytotoxicity against human PC3 cells after 3 days by SRB assay in presence of Ca2+; type: functional; settings: PC-3, 72 h, read-out: ED50 (the source's name); outline: as §2
KB [8] = test: Cytotoxicity against human KB cells after 3 days by SRB assay; type: functional; settings: 72 h, read-out: ED50 (the source's name); outline: as §4
1A9/ptx-10 [9] = test: Cytotoxicity against human 1A9/PTX10 cells after 3 days by SRB assay; type: functional; settings: 1A9/ptx-10, 72 h, read-out: ED50 (the source's name); outline: as §4
KB [10] = test: Cytotoxicity against human vincristine-resistant KB cells after 3 days by SRB assay in presence of Ca2+; type: functional; settings: 72 h, read-out: ED50 (the source's name); outline: as §2
HCT-8 [11] = test: Cytotoxicity against human HCT8 cells after 3 days by SRB assay; type: functional; settings: HCT-8, 72 h, read-out: ED50 (the source's name); outline: as §4
KB [12] = test: Cytotoxicity against human KB cells after 3 days by SRB assay in presence of Ca2+; type: functional; settings: 72 h, read-out: ED50 (the source's name); outline: as §2
[13] = Cytotoxicity against human U87MG cells after 3 days by SRB assay; type: functional, U-87MG ATCC; settings: U-87 MG, 72 h, read-out: ED50 (the source's name)
MCF7 [14] = test: Cytotoxicity against human MCF7 cells after 3 days by SRB assay; type: functional; settings: MCF7, 72 h, read-out: ED50 (the source's name); outline: as §4
1A9 [15] = test: Cytotoxicity against human 1A9 cells after 6 days by SRB assay; type: functional; settings: 1A9, 144 h, read-out: ED50 (the source's name); outline: as §3
KB [16] = test: Cytotoxicity against human vincristine-resistant KB cells after 3 days by SRB assay; type: functional; settings: 72 h, read-out: ED50 (the source's name); outline: as §4
PC-3 [17] = test: Cytotoxicity against human PC3 cells after 3 days by SRB assay; type: functional; settings: PC-3, 72 h, read-out: ED50 (the source's name); outline: as §4
1A9 [18] = test: Cytotoxicity against human 1A9 cells after 3 days by SRB assay; type: functional; settings: 1A9, 72 h, read-out: ED50 (the source's name); outline: as §4
A549 [19] = test: Cytotoxicity against human A549 cells after 3 days by SRB assay in presence of Ca2+; type: functional; settings: A549, 72 h, read-out: ED50 (the source's name); outline: as §2
[20] = Cytotoxicity against human U87MG cells after 3 days by SRB assay in presence of Ca2+; type: functional, U-87MG ATCC; settings: U-87 MG, 72 h, read-out: ED50 (the source's name)
MCF7 [21] = test: Cytotoxicity against human MCF7 cells after 3 days by SRB assay in presence of Ca2+; type: functional; settings: MCF7, 72 h, read-out: ED50 (the source's name); outline: as §2
1A9/ptx-10 [22] = test: Cytotoxicity against human 1A9/PTX10 cells after 6 days by SRB assay in presence of Ca2+; type: functional; settings: 1A9/ptx-10, 144 h, read-out: ED50 (the source's name); outline: as §1
SK-MEL-2 [23] = test: Cytotoxicity against human SK-MEL-2 cells after 3 days by SRB assay; type: functional; settings: SK-MEL-2, 72 h, read-out: ED50 (the source's name); outline: as §4
[24] = Cytotoxicity against human CAKI cells after 3 days by SRB assay; type: functional; settings: 72 h, read-out: ED50 (the source's name); outline: as §4
SK-MEL-2 [25] = test: Cytotoxicity against human SK-MEL-2 cells after 3 days by SRB assay in presence of Ca2+; type: functional; settings: SK-MEL-2, 72 h, read-out: ED50 (the source's name); outline: as §2
[26] = Cytotoxicity against human CAKI cells after 3 days by SRB assay in presence of Ca2+; type: functional; settings: 72 h, read-out: ED50 (the source's name); outline: as §2

In the case of `CCCCCCC[C@@H](O)[C@H]1CC[C@@H]([C@@H](O)CCCCCCCCCC[C@@H](O)CC(=O)CC[C@@H](O)CC2=C[C@H](C)OC2=O)O1`, the EC50 (1A9 [1]) is reported as 0.13 µg/mL, the EC50 (1A9/ptx-10 [2]) is reported as 5.3 µg/mL and the EC50 (1A9/ptx-10 [3]) is reported as 1.8 µg/mL (≈ 2.95 µM). It also gave an EC50 (1A9 [4]) of 2 µg/mL, an EC50 (HCT-8 [5]) of 11.7 µg/mL and an EC50 (A549 [6]) of 6 µg/mL (≈ 9.82 µM). For the same molecule, the EC50 (PC-3 [7]) was 12.1 µg/mL, the EC50 (KB [8]) was 7.7 µg/mL (≈ 12.6 µM) and the EC50 (1A9/ptx-10 [9]) was 5.9 µg/mL (≈ 9.66 µM). For the same molecule, the EC50 (KB [10]) was 13.8 µg/mL, the EC50 (HCT-8 [11]) was 12.9 µg/mL (≈ 21.1 µM) and the EC50 (KB [12]) was 8.2 µg/mL. For the same molecule, the EC50 [13] was 15 µg/mL (≈ 24.6 µM), the EC50 (MCF7 [14]) was 6.7 µg/mL (≈ 11 µM) and the EC50 (1A9 [15]) was 0.54 µg/mL (≈ 0.884 µM). The EC50 (KB [16]) was 13.4 µg/mL (≈ 21.9 µM), the EC50 (PC-3 [17]) was 11.9 µg/mL (≈ 19.5 µM) and the EC50 (1A9 [18]) was 3.6 µg/mL (≈ 5.89 µM). For the same molecule, the EC50 (A549 [19]) was 5.5 µg/mL, the EC50 [20] was 14.3 µg/mL and the EC50 (MCF7 [21]) was 6.4 µg/mL. For the same molecule, the EC50 (1A9/ptx-10 [22]) was 0.11 µg/mL.
With `CCCCCCC[C@H](O)[C@@H]1CC[C@@H]([C@@H](O)CCCCCCCCCC[C@H](O)CC(=O)CC[C@@H](O)CC2=C[C@H](C)OC2=O)O1` [MONTACIN] the EC50 (1A9 [1]) was 4.5 µg/mL, the EC50 (1A9/ptx-10 [2]) was 7.5 µg/mL and the EC50 (1A9/ptx-10 [3]) was 7.9 µg/mL (≈ 12.9 µM). The EC50 (1A9 [4]) was 6.7 µg/mL, the EC50 (HCT-8 [5]) was 12.3 µg/mL and the EC50 (A549 [6]) was 12.9 µg/mL (≈ 21.1 µM). The EC50 (SK-MEL-2 [23]) was 11.2 µg/mL (≈ 18.3 µM), the EC50 (PC-3 [7]) was 14.2 µg/mL and the EC50 (KB [8]) was 16.6 µg/mL (≈ 27.2 µM). For the same molecule, the EC50 (1A9/ptx-10 [9]) was > 10 µg/mL, the EC50 (KB [10]) was 13.9 µg/mL and the EC50 [24] was > 20 µg/mL. For the same molecule, the EC50 (SK-MEL-2 [25]) was 13.3 µg/mL, the EC50 (HCT-8 [11]) was 16.5 µg/mL (≈ 27 µM) and the EC50 (KB [12]) was 9.1 µg/mL. The EC50 [13] was > 20 µg/mL, the EC50 (MCF7 [14]) was 10 µg/mL (≈ 16.4 µM) and the EC50 (1A9 [15]) was 6.7 µg/mL (≈ 11 µM). The EC50 (KB [16]) was > 20 µg/mL, the EC50 [26] was 14.2 µg/mL and the EC50 (PC-3 [17]) was > 20 µg/mL. For the same molecule, the EC50 (1A9 [18]) was > 10 µg/mL, the EC50 (A549 [19]) was 7.4 µg/mL and the EC50 [20] was 14.2 µg/mL. For the same molecule, the EC50 (MCF7 [21]) was 5.5 µg/mL and the EC50 (1A9/ptx-10 [22]) was 2.8 µg/mL.
